Experimental findings from ChEMBL document CHEMBL2034949, “Small Molecule Inhibitors of Regulator of G Protein Signalling (RGS) Proteins” (ACS Med Chem Lett, 2012) are described below.

A word on the pIC50: it is the IC50 on a negative log10 scale, so that one unit is a factor of ten. A low value points to a high IC50.

Structures are written as SMILES. pIC50: −log10 of the molar value. Active and inactive are the calls of the source. The calls are words filed in the database; no cut-off is given here.

The nature of data set [1]: Selectivity ratio of IC50 for RGS8 to IC50 RGS4.
Data set [2] is described as follows: Aqueous solubility of the compound at 500 uM. It is filed as physicochemical. The note with it: buffer.
In data set [3] the target is Regulator of G-protein signaling 4 (Homo sapiens, UniProt P49798). The experiment in a line: Inhibition of RGS4 interaction with Galpha0 protein by flow cytometry protein interaction assay. The procedure, abridged: (§1)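 Inhibition of Gαo binding to RGS4 or RGS8. IC50 taken as the average of two independent experiments.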
In general terms: A flow cytometer gives signals particle by particle.

The target in data set [4] is T1, Regulator of G-protein signaling 8 (Homo sapiens, UniProt P57771).
T1 sequence (P57771 whole entry): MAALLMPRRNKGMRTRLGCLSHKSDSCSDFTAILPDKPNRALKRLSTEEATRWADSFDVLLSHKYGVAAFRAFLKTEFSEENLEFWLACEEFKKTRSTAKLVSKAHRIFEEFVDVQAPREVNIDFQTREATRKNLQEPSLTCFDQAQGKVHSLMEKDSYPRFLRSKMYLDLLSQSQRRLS
The experiment in a line: Inhibition of RGS8 interaction with Galpha0 protein by flow cytometry protein interaction assay. The procedure, abridged: as §1

Data set [5] addresses Muscarinic acetylcholine receptor M3 (Homo sapiens) (UniProt P20309). The experiment in a line: Activity at human muscarinic M3 receptor expressed in HEK293T cells assessed as increase in carbachol-induced intracellular calcium level at 10 uM after 30 to 45 mins by fluorimetry. The class given is functional, cell-based. As to conditions: HEK-293T. The procedure, abridged:
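HEK-293 cells stably expressing human M3 muscarinic receptor, plated overnight, loaded with Fluo4-NW for 30 min at 37 °C. Compound added at 10 uM final in 1% DMSO; baseline fluorescence read after 30-45 min, then carbachol injected (10 nM final). Intracellular Ca++ rise expressed as percent of baseline; triplicate determinations, DMSO control n=16.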

Sequence of Regulator of G-protein signaling 4 (P49798 whole entry): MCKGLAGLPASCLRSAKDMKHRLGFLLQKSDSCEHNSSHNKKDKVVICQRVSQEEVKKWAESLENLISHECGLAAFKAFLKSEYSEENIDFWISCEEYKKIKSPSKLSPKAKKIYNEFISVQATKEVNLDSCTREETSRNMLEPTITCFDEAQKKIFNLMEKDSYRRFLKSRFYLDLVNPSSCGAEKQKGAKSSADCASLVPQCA
Sequence of Muscarinic acetylcholine receptor M3 (Homo sapiens) (P20309 whole entry, looked up): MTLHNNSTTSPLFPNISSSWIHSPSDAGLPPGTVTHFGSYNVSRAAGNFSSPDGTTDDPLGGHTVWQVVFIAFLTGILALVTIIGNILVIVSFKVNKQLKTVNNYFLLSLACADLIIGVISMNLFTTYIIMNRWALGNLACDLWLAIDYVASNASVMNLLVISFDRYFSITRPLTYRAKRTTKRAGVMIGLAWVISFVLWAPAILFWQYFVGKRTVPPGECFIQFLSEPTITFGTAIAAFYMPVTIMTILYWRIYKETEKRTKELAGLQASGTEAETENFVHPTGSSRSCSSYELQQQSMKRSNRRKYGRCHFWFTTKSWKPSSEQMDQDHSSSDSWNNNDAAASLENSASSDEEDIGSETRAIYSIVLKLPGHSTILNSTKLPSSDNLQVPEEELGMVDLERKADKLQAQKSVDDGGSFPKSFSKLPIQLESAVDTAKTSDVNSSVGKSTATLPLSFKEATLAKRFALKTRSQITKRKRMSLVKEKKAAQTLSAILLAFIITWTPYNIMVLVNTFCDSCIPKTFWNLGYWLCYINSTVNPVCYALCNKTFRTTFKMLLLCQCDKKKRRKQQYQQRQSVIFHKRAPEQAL

Take `CCCCn1c(=O)sn(C(C)(C)C)c1=O`: the Ratio IC50 in data set [1] was 2220. For the same compound, in data set [2], the solubility result was “soluble”.
Turning to `Cc1ccc(-n2sc(=O)n(Cc3cccc(Cl)c3)c2=O)cc1`, the Ratio IC50 in data set [1] was 1000.
For `O=c1sn(-c2ccccc2)c(=O)n1Cc1ccccc1`, the Ratio IC50 in data set [1] was 239.
With `O=c1sn(-c2ccc(Cl)c(Cl)c2)c(=O)n1Cc1ccc(F)cc1`, the Ratio IC50 in data set [1] amounted to 481.
On to `CCn1sc(=O)n(C)c1=O`, for which, in data set [1], the Ratio IC50 was found to be 1660. Also, the solubility result in data set [2] is “soluble”.
`O=c1sn(-c2cccc(C(F)(F)F)c2)c(=O)n1Cc1ccccc1`: in data set [1], the Ratio IC50 turned out to be 286.
Same read-out and setting: to `COc1ccc(-n2sc(=O)n(Cc3ccccc3)c2=O)cc1` belongs 515.
For `Cc1ccc(CN2C(=O)CN(c3ccc(C)cc3)C2=O)cc1`, the pIC50 in data set [3] and in data set [4] was less than 4.00 in each case.
Regarding `O=c1sn(-c2cccc(C(F)(F)F)c2)c(=O)n1Cc1ccc(F)cc1`, in data set [1], the Ratio IC50 worked out at 204.
As for `Cc1ccc(-n2sc(=O)n(Cc3ccc(F)cc3)c2=O)cc1`, the pIC50 is 7.52 in data set [3] and 4.96 in data set [4]. Moreover, in data set [1], the Ratio IC50 is 366. Besides, in data set [5], the result was Active.
Take `O=c1sn(-c2cccc(Cl)c2)c(=O)n1Cc1ccc(F)cc1`: the Ratio IC50 in data set [1] is 245.
As for `CC(C)Cn1c(=O)sn(C(C)(C)C)c1=O`, the Ratio IC50 in data set [1] was 6660. In data set [2], the solubility result was “soluble”.
With `Cc1ccc(-n2sc(=O)n(CC(C)C)c2=O)cc1`, in data set [1], the Ratio IC50 was determined as 550.
`Cn1c(=O)sn(C(C)(C)C)c1=O`: the Ratio IC50 in data set [1] is 2020. Further, the solubility result in data set [2] was “soluble”.
For `O=c1sn(-c2ccc(Cl)c(Cl)c2)c(=O)n1Cc1ccccc1`, in data set [1], the Ratio IC50 turned out to be 149.
Still for that read-out and setting: under `O=c1sn(-c2cccc(Cl)c2)c(=O)n1Cc1ccccc1` stands 335; under `CCCCn1sc(=O)n(Cc2ccc(F)cc2)c1=O`, 2020; under `COc1ccc(-n2sc(=O)n(Cc3ccc(F)cc3)c2=O)cc1`, 1050.
Same read-out and setting: under `O=c1sn(-c2ccccc2)c(=O)n1Cc1ccc(F)cc1` stands 380.
Take `O=c1sn(-c2ccc(Cl)cc2)c(=O)n1Cc1ccccc1`: in data set [1], the Ratio IC50 stood at 183.
On to `CCCCn1sc(=O)n(CCCC)c1=O`, for which the Ratio IC50 in data set [1] was 4110. Further, the solubility entry in data set [2] is “soluble”.
As for `Cc1ccc(-n2sc(=O)n(C)c2=O)cc1`, the Ratio IC50 in data set [1] is 445.
As for `O=c1sn(-c2ccc(Cl)cc2)c(=O)n1Cc1ccc(F)cc1`, in data set [1], the Ratio IC50 was found to be 564.
On the same count and under the same terms, under `CCCCn1c(=O)sn(-c2ccc(C)cc2)c1=O` stands 483; under `Cc1ccc(Cn2c(=O)sn(-c3ccc(C)cc3)c2=O)cc1`, 1340.
For `CCCCn1c(=O)sn(CC)c1=O`, the result in data set [5] was inactive. For the same compound, in data set [2], the solubility entry is recorded as “soluble”.
With `CCn1sc(=O)n(CCOC)c1=O`, the Ratio IC50 in data set [1] came out at 665. In addition, the outcome in data set [5] was inactive.
Take `Cc1ccc(-n2sc(=O)n(Cc3ccc(Cl)cc3)c2=O)cc1`: the Ratio IC50 in data set [1] was 2170.
The same measure, in the same setting: under `Cc1ccc(-n2sc(=O)n(Cc3ccccc3)c2=O)cc1` stands 519.
As to `CCCCn1sc(=O)n(CC(C)C)c1=O`, in data set [1], the Ratio IC50 amounted to 2540. Further, the solubility result in data set [2] is listed as “soluble”.
Take `Cc1ccc(-n2sc(=O)n(Cc3cccc(C)c3)c2=O)cc1`: in data set [1], the Ratio IC50 stood at 679.
Regarding `Cc1ccc(Cn2sc(=O)n(Cc3ccccc3)c2=O)cc1`, the Ratio IC50 in data set [1] worked out at 2840.
On the same count and under the same terms, under `Cc1cccc(-n2sc(=O)n(Cc3ccccc3)c2=O)c1` stands 558; under `Cc1cccc(-n2sc(=O)n(Cc3ccc(F)cc3)c2=O)c1`, 59.
For the compound `CCn1sc(=O)n(CC(C)C)c1=O`, the Ratio IC50 in data set [1] came out at 2680. The solubility entry in data set [2] is “soluble”.
Taken in the same sequence, the figures for `CCCCn1sc(=O)n(C)c1=O` were 1210 and “soluble”.
For the compound `COc1ccc(Cn2c(=O)sn(-c3ccc(C)cc3)c2=O)cc1`, in data set [3], the negative-log IC50 (pIC50) is 6.75. Moreover, the Ratio IC50 in data set [1] stood at 1780.
Regarding `CCn1sc(=O)n(Cc2ccc(F)cc2)c1=O`, the Ratio IC50 in data set [1] is 842.
Same read-out and setting: to `Cc1ccc(Cn2sc(=O)n(Cc3ccc(F)cc3)c2=O)cc1` belongs 3090.
For `Cc1ccc(-n2sc(=O)n(Cc3ccc(Cl)c(Cl)c3)c2=O)cc1`, the Ratio IC50 in data set [1] was 460.
